We go through three molecules from ChEMBL document CHEMBL1140313, “Potent inhibitors of subgenomic hepatitis C virus RNA replication through optimization of indole-N-acetamide allosteric inhibitors of the viral NS5B polymerase” (J Med Chem, 2005).

A short description of series [1]: Plasma clearance in dog. Conditions: read-out: Clp. It is filed as ADME, organism-based, Canis lupus familiaris. A digest of the protocol:
(§1)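 Sprague-Dawley rats and male beagle dogs, dosed as trifluoroacetate salts (mg/kg; n = 3, some n = 2). Rat vehicle: iv 20% DMSO/[…] with po PEG-400, or iv 20% DMSO/80% saline with po 50% PEG-400/50% H2O. Dog vehicle: iv 20% DMSO/40% PEG-400/40% H2O, po PEG-400. Plasma levels measured by HPLC–MS/MS; noncompartmental analysis; terminal half-life from iv.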

Series [2] in a line: Oral bioavailability in rat (dose 3 mg/kg). Conditions: in vivo. It is filed as ADME, organism-based. A digest of the protocol:
as §1

The nature of series [3]: Plasma clearance in rat. Conditions: read-out: Clp. It is filed as ADME, organism-based. The method, boiled down: as §1
Series [4] concerns the target T1, pregnane X receptor (PXR, NR1I2) (Homo sapiens, UniProt O75469).
T1 sequence (O75469 whole entry): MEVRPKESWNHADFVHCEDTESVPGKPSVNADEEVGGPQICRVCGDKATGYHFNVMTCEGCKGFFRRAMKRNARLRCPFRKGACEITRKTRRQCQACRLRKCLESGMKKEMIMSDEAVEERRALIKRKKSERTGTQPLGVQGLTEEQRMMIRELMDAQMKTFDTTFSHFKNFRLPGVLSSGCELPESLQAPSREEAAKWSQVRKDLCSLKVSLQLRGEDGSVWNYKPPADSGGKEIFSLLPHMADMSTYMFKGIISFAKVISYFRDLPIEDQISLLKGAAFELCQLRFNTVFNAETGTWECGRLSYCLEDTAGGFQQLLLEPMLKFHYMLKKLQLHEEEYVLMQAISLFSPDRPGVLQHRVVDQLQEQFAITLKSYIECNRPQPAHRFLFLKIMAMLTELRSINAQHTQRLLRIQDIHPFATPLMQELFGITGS
As to the kind of experiment: Inhibition of pregnane X receptor mediated activation of alkaline phosphatase reporter gene at 10 uM. It is filed as functional. A digest of the protocol:
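HepG2 cells were cotransfected with a human PXR expression vector and a secreted alkaline phosphatase (SEAP) reporter driven by a synthetic PXR-responsive element. Cells were incubated 48 h with or without test compound, and SEAP activity was read with a commercial detection kit.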

Series [5] in a line: Plasma half life following 3 mg/kg iv administration in rat. It is filed as ADME, organism-based. Details: dose 3 mg/kg, route intravenous. A digest of the protocol:
as §1

Series [6] concerns the target T2, RNA-directed RNA polymerase (Hepacivirus hominis, UniProt O39930). As to the kind of experiment: Inhibitory activity against by hepatitis C virus NS5B polymerase. A digest of the protocol:
(§2)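 Purified ΔC55 NS5B polymerase assayed with heterogenic template RNA. IC50 values come from a single experiment or are arithmetic means of multiple experiments, as footnoted; some were measured in duplicate.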

In series [7] the test system is Huh-7. As to the kind of experiment: Effective concentration required to inhibit replication of subgenomic HCV RNA in HUH-7 cells. Conditions: Homo sapiens. In kind it is functional, cell-based. A digest of the protocol: (§3)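 Subgenomic HCV replicon in HUH-7 cells, run in medium with 10% fetal calf serum (a modification of Bartenschlager's method). EC50 was determined only for compounds giving >50% inhibition in an initial screen at a fixed 5 μM. Values are the arithmetic mean ± half-range or standard error of at least two independent determinations, or from a single experiment where noted.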

Series [8] can be described thus: Oral bioavailability in dog at a dose of 2 mg/kg. It is filed as ADME, organism-based, Canis lupus familiaris. Conditions: in vivo. The method, boiled down: as §1
A short description of series [9]: Plasma half life following 0.5 mg/kg iv administration in dog.
Series [10] in a line: Plasma clearance after intravenous administration of 1 mg/kg in dog. It is filed as ADME, organism-based, Canis lupus familiaris. Also on record: dose 1 mg/kg, route intravenous. Conditions: read-out: Clp. A digest of the protocol: as §1
Series [11] can be described thus: Plasma clearance in dod. In kind it is ADME, organism-based, Canis lupus familiaris. Conditions: dog, read-out: Clp. The method, boiled down:
as §1

Series [12] concerns the target T2, RNA-directed RNA polymerase. The experiment in a line: Inhibitory activity against hepatitis C virus NS5B polymerase enzyme; Range=6-9 nM. The method, boiled down: as §2
For series [13], the system named is Huh-7. The experiment in a line: Effective concentration required to inhibit replication of subgenomic HCV RNA in HUH-7 cells in the presence of 10% fetal calf serum. In kind it is functional, cell-based. Conditions: Homo sapiens. The method, boiled down:
as §3

Series [14] can be described thus: Plasma half life following 1 mg/kg iv administration in dog. It is filed as ADME, organism-based, Canis lupus familiaris. Also on record: dose 1 mg/kg, route intravenous. The method, boiled down:
as §1

Series [15] deals with Huh-7. As to the kind of experiment: Effective concentration required to inhibit replication of subgenomic HCV RNA in HUH-7 cells in the presence of 50% normal human serum. It is filed as functional, cell-based. A digest of the protocol: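 Subgenomic HCV replicon in HUH-7 cells run under high-serum conditions with 50% normal human serum in place of 10% fetal calf serum. EC50 values are the arithmetic mean ± half-range or standard error of at least two independent determinations.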

T2 sequence (O39930 whole entry): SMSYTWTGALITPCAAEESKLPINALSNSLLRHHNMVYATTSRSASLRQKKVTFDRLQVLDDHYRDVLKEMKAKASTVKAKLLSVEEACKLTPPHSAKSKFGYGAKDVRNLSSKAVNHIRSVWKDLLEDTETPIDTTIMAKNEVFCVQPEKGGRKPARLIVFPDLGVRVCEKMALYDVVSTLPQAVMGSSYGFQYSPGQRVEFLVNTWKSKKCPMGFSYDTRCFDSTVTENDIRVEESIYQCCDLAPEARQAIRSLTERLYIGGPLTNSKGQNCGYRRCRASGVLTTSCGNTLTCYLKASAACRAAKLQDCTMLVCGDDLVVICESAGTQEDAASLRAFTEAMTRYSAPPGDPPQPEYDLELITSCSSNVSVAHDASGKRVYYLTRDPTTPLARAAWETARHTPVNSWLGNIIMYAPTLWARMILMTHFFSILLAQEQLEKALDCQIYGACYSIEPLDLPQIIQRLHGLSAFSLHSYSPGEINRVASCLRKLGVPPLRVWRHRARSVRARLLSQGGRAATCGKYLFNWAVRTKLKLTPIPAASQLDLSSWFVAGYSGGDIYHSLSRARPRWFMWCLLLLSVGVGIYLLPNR

With `CN1CCCC(CN(C)C(=O)Cn2c(-c3ccccc3)c(C3CCCCC3)c3ccc(C(=O)O)cc32)C1` (configuration not stated), the clearance turned out to be 22 mL/min/kg in series [1] and 51 mL/min/kg in series [3]. For the same molecule, the bioavailability in series [2] was 1.9%; in [8], 28%. Besides, testing at 10 µM in series [4] gave an inhibition of 10%. Further, the half-life was 90 min in series [5] and 72 min in series [9]. In [6], this molecule showed an IC50 of 18 nM. The same molecule displayed a 50% effective concentration (EC50) in series [7] of 300 nM.

As to `CCN(CC)C1CCN(C(=O)Cn2c(-c3ccc(Cl)cc3)c(C3CCCCC3)c3ccc(C(=O)O)cc32)CC1`, the bioavailability in [2] came to 10%; in series [8], 51%. For the same molecule, the values for the clearance in series [3], in series [10] and in series [11] were 44 mL/min/kg, 9 mL/min/kg and 9 mL/min/kg, respectively. In series [12], this molecule showed a half-inhibitory concentration (IC50) of 9 nM. In addition, the half-life was 186 min in series [5] and 300 min in [14]. Besides, the figures for the EC50 in series [13] and in [15] were 127 nM and 454 nM, respectively.

`O=C(O)c1ccc2c(C3CCCCC3)c(-c3ccoc3)n(CC(=O)N3CCC(N4CCC4)CC3)c2c1`: the 50% inhibitory concentration (IC50) in [12] was determined as 9 nM. Also, the EC50 in series [13] was found to be 199 nM; in series [15], 633 nM.
